Converted amounts (≈) assume the structure as drawn. The source made the active and inactive calls. The calls are words filed in the database; no cut-off is given here.

The results in this text go back to ChEMBL document CHEMBL3259662 (ACS Med Chem Lett, 2014).

The test system of one data set is Aspergillus fumigatus. The data set can be described thus: Antifungal activity against Aspergillus fumigatus by CLSI method. In kind it is functional, organism-based.
The subject of a further data set is SK-MEL. The experiment in a line: Cytotoxicity against human SK-MEL cells assessed as cell viability after 48 hrs by neutral red uptake assay. The data set is classed as cell-based. A digest of the protocol: (§1)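 Neutral red uptake assay in human cancer lines SK-MEL, KB, BT-549 and SK-OV-3 and in noncancerous mammalian kidney cells VERO and LLC-PK1. The highest tested concentration was 10 μg/mL.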

The subject of a further data set is Vero. The experiment in a line: Cytotoxicity against African green monkey Vero cells assessed as cell viability after 48 hrs by neutral red uptake assay. The data set is classed as cell-based. The following applies: chlorocebus sabaeus. A digest of the protocol: as §1
Another data set deals with Pichia kudriavzevii. The experiment in a line: Antifungal activity against Candida krusei by CLSI method. In kind it is functional, organism-based.
Data set [1] is described as follows: Selectivity index, ratio of cytotoxicity for human SKOV3 cells to IC50 for Cryptococcus neoformans ATCC 90113. The following applies: read-out: Selectivity Index. The data set is classed as toxicity, cell-based, SK-OV-3.
Data set [2] is described as follows: Retention time of the compound by reverse phase HPLC analysis. In kind it is physicochemical. A digest of the protocol: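 Reverse-phase HPLC on a C-18 column (25 cm × 4.6 mm, 5 μM) at 1 mL/min over 40 min. The gradient ran 85−5% with A = 0.1% TFA in H2O and B = 0.1% TFA in CH3CN. Detection was at 220 nm.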
Data set [3] in a line: Selectivity index, ratio of cytotoxicity for human BT549 cells to IC50 for Cryptococcus neoformans ATCC 90113. In kind it is toxicity, cell-based, BT-549. The note with it: read-out: Selectivity Index.
For another data set, the system named is Nakaseomyces glabratus. The experiment in a line: Antifungal activity against Candida glabrata by CLSI method. The data set is classed as functional, organism-based.
The next data set concerns SK-OV-3. The data set can be described thus: Cytotoxicity against human SKOV3 cells assessed as cell viability after 48 hrs by neutral red uptake assay. In kind it is cell-based. The following applies: sk-ov-3, 48 h. Put shortly:
as §1

A further data set concerns Escherichia coli. The experiment in a line: Antibacterial activity against Escherichia coli ATCC 35218 after 16 to 20 hrs by CLSI method. The data set is classed as functional, organism-based.
In a further data set the test system is KB. The experiment in a line: Cytotoxicity against human KB cells assessed as cell viability after 48 hrs by neutral red uptake assay. In kind it is cell-based. Put shortly:
as §1

Another data set has as its system BT-549. The experiment in a line: Cytotoxicity against human BT549 cells assessed as cell viability after 48 hrs by neutral red uptake assay. In kind it is cell-based. The note with it: bt-549, 48 h. A digest of the protocol:
as §1

Data set [4] can be described thus: Selectivity index, ratio of cytotoxicity for African green monkey Vero cells to IC50 for Cryptococcus neoformans ATCC 90113. The data set is classed as toxicity, cell-based. The note with it: read-out: Selectivity Index.
A short description of data set [5]: Selectivity index, ratio of cytotoxicity for human KB cells to IC50 for Cryptococcus neoformans ATCC 90113. In kind it is toxicity, cell-based. The note with it: read-out: Selectivity Index.
The nature of data set [6]: Selectivity index, ratio of cytotoxicity for human SK-MEL cells to IC50 for Cryptococcus neoformans ATCC 90113. The data set is classed as toxicity, cell-based. The note with it: read-out: Selectivity Index.
The next data set relates to Cryptococcus neoformans. The data set can be described thus: Antifungal activity against Cryptococcus neoformans ATCC 90113 after 70 to 74 hrs by CLSI method. The data set is classed as functional, organism-based. The following applies: for IC50 / MIC: Cryptococcus neoformans, ATCC 90113. Put shortly: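 Growth inhibition of C. neoformans per the CLSI protocol. […] MIC is the lowest test concentration with no detectable growth. MFC is the lowest concentration killing 100% of the organism.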

In the next data set the test system is Candida albicans. The experiment in a line: Antifungal activity against Candida albicans by CLSI method. The data set is classed as functional, organism-based.
The next data set concerns LLC-PK1. The data set can be described thus: Cytotoxicity against pig LLC-PK1 cells assessed as cell viability after 48 hrs by neutral red uptake assay. The data set is classed as cell-based, Sus scrofa. The following applies: llc-pk1, 48 h. Put shortly: as §1
The nature of data set [7]: Selectivity index, ratio of cytotoxicity for pig LLC-PK1 cells to IC50 for Cryptococcus neoformans ATCC 90113. In kind it is toxicity, cell-based. The following applies: read-out: Selectivity Index.

Consider `COC(=O)[C@H](CCCNC(=N)N)NC(=O)[C@H](Cc1c[nH]c(-c2ccc(OC)cc2)n1)NC(=O)[C@H](CCCNC(=N)N)NC(=O)OC(C)(C)C`, for which the result with Aspergillus fumigatus, in the data set on Pichia kudriavzevii, in the data set with Nakaseomyces glabratus, in the data set with Escherichia coli and with Candida albicans was inactive. Also, the Activity in the data set with SK-MEL, in the data set on Vero, in the data set with SK-OV-3, with KB, with BT-549 and in the data set with LLC-PK1 was more than 10 µg/mL each time. For the same molecule, the selectivity ratio in [1], in data set [3], in [4], in data set [5], in data set [6] and in data set [7] was more than 2.5 throughout. For the same molecule, the Retention_time in [2] is given as 13.59 min. In addition, the MFC100 against Cryptococcus neoformans came to 5 µg/mL (≈ 7.27 µM). In the data set on Cryptococcus neoformans, this molecule came in with an IC50 of 4.06 µg/mL (≈ 5.9 µM). In the data set with Cryptococcus neoformans, the MIC worked out at 5 µg/mL (≈ 7.27 µM).
`COC(=O)[C@H](CCCNC(=N)N)NC(=O)[C@H](Cc1c[nH]c(-c2ccc(-c3ccccc3)cc2)n1)NC(=O)[C@H](CCCNC(=N)N)NC(=O)OC(C)(C)C`: the result with Aspergillus fumigatus, with Pichia kudriavzevii, with Nakaseomyces glabratus, in the data set with Escherichia coli and with Candida albicans was inactive. The Activity in the data set with SK-MEL, in the data set with Vero, in the data set with SK-OV-3, in the data set with KB, with BT-549 and in the data set on LLC-PK1 was more than 10 µg/mL throughout. The selectivity ratio in data set [1], in [3], in data set [4], in [5], in data set [6] and in data set [7] was more than 12.5 in each case. In addition, in [2], the Retention_time is recorded as 18.64 min. This molecule displayed an MFC100 against Cryptococcus neoformans of 1.25 µg/mL (≈ 1.7 µM). Moreover, in the data set on Cryptococcus neoformans, inhibition was half-maximal at 0.8 µg/mL (≈ 1.09 µM) (IC50). The MIC against Cryptococcus neoformans is 1.25 µg/mL (≈ 1.7 µM).
`COC(=O)[C@H](CCCNC(=N)N)NC(=O)[C@H](Cc1c[nH]c(-c2ccc(C(C)(C)C)cc2)n1)NC(=O)[C@@H](N)CCCNC(=N)N`: the result in the data set with Aspergillus fumigatus, in the data set on Pichia kudriavzevii, in the data set with Nakaseomyces glabratus, in the data set on Escherichia coli and in the data set with Candida albicans was inactive. Also, the Activity in the data set with SK-MEL, in the data set with Vero, in the data set with SK-OV-3, in the data set with KB, with BT-549 and with LLC-PK1 was more than 10 µg/mL throughout. Moreover, the selectivity ratio in data set [1], in data set [3], in [4], in data set [5], in [6] and in data set [7] was more than 16.3 each time. The molecule further returned an MFC100 in the data set on Cryptococcus neoformans of 1.25 µg/mL (≈ 2.04 µM). Also, 0.61 µg/mL (≈ 0.994 µM) corresponded to half-maximal inhibition in the data set on Cryptococcus neoformans (IC50). In the data set on Cryptococcus neoformans, this molecule displayed an MIC of 1.25 µg/mL (≈ 2.04 µM).
On to `COC(=O)[C@H](CCCNC(=N)N)NC(=O)[C@H](Cc1c[nH]c(-c2ccc(-c3ccccc3)cc2)n1)NC(=O)[C@@H](N)CCCNC(=N)N`, for which the outcome in the data set with Aspergillus fumigatus, in the data set on Pichia kudriavzevii, with Nakaseomyces glabratus, with Escherichia coli and in the data set on Candida albicans was inactive. Moreover, the Activity in the data set with SK-MEL, with Vero, in the data set with SK-OV-3, in the data set on KB, in the data set on BT-549 and with LLC-PK1 was more than 10 µg/mL throughout. The selectivity ratio in data set [1], in data set [3], in [4], in data set [5], in data set [6] and in [7] was more than 16.9 in each case. Moreover, the MFC100 against Cryptococcus neoformans turned out to be 1.25 µg/mL (≈ 1.97 µM). Moreover, half-maximal inhibition in the data set with Cryptococcus neoformans (IC50) was put at 0.59 µg/mL (≈ 0.931 µM). For the same molecule, in the data set on Cryptococcus neoformans, the minimal inhibitory concentration (MIC) stood at 1.25 µg/mL (≈ 1.97 µM).
As for `C[C@@H]1[C@H](O)[C@@H](C)/C=C/C=C/C=C/C=C/C=C/C=C/C=C/[C@H](O[C@@H]2O[C@H](C)[C@@H](O)[C@H](N)[C@@H]2O)C[C@@H]2O[C@](O)(C[C@@H](O)C[C@@H](O)[C@H](O)CC[C@@H](O)C[C@@H](O)CC(=O)O[C@H]1C)C[C@H](O)[C@H]2C(=O)O` [AMPHOTERICIN B], in the data set on Cryptococcus neoformans, the MFC100 turned out to be 1.25 µg/mL (≈ 1.35 µM) and the MIC was 1.25 µg/mL (≈ 1.35 µM).
For `Cc1ccc(-c2nc(C[C@H](NC(=O)[C@@H](N)CCCNC(=N)N)C(=O)N[C@@H](CCCNC(=N)N)C(=O)NCc3ccccc3)c[nH]2)cc1`, the outcome in the data set on Aspergillus fumigatus, with Pichia kudriavzevii, in the data set with Nakaseomyces glabratus, with Escherichia coli and with Candida albicans was inactive. Besides, the Activity with SK-MEL, with Vero, with SK-OV-3, with KB, in the data set with BT-549 and in the data set on LLC-PK1 was more than 10 µg/mL in each case. Besides, the selectivity ratio in [1], in data set [3], in [4], in [5], in data set [6] and in data set [7] was more than 28.6 throughout. Besides, in the data set with Cryptococcus neoformans, the MFC100 was determined as 10 µg/mL (≈ 15.5 µM). Further, half-maximal inhibition in the data set on Cryptococcus neoformans (IC50) required 0.35 µg/mL (≈ 0.541 µM). Inhibition of growth in the data set with Cryptococcus neoformans (MIC) required 0.63 µg/mL (≈ 0.974 µM).
With `COC(=O)[C@H](CCCNC(=N)N)NC(=O)[C@H](Cc1c[nH]c(-c2ccc(OC)cc2)n1)NC(=O)[C@@H](N)CCCNC(=N)N`, the result in the data set with Aspergillus fumigatus, in the data set on Pichia kudriavzevii, with Nakaseomyces glabratus, in the data set on Escherichia coli and in the data set with Candida albicans was inactive. The Activity with SK-MEL, in the data set with Vero, in the data set with SK-OV-3, with KB, in the data set on BT-549 and with LLC-PK1 was more than 10 µg/mL throughout. Also, the selectivity ratio in data set [1], in data set [3], in data set [4], in data set [5], in data set [6] and in data set [7] was more than 2.5 throughout. Also, the MFC100 with Cryptococcus neoformans was determined as 5 µg/mL (≈ 8.51 µM). It took 3.93 µg/mL (≈ 6.69 µM) to reach half-maximal inhibition in the data set on Cryptococcus neoformans (IC50). Further, in the data set on Cryptococcus neoformans, inhibition of growth (MIC) required 5 µg/mL (≈ 8.51 µM).
In the case of `N=C(N)NCCC[C@H](NC(=O)[C@H](Cc1c[nH]c(-c2ccccc2)n1)NC(=O)[C@@H](N)CCCNC(=N)N)C(=O)NCc1ccccc1`, the outcome in the data set on Aspergillus fumigatus, in the data set on Pichia kudriavzevii, with Nakaseomyces glabratus, in the data set with Escherichia coli and with Candida albicans was inactive. Also, the Activity with SK-MEL, in the data set with Vero, in the data set with SK-OV-3, in the data set on KB, in the data set on BT-549 and in the data set on LLC-PK1 was more than 10 µg/mL in each case. Also, the selectivity ratio in [1], in data set [3], in [4], in data set [5], in data set [6] and in data set [7] was more than 13.7 each time. The molecule further had an MFC100 against Cryptococcus neoformans of 1.25 µg/mL (≈ 1.98 µM). Also, the IC50 in the data set on Cryptococcus neoformans worked out at 0.73 µg/mL (≈ 1.15 µM). The molecule further registered a minimum inhibitory concentration (MIC) against Cryptococcus neoformans of 1.25 µg/mL (≈ 1.98 µM).

The term IC50 denotes the point on the concentration scale where inhibition reaches its midpoint. The term MIC denotes the lowest concentration that inhibits growth of the organism.
